A selection: hits, their analogues and other compounds. The true share with any hit is near 3.7%.
ERAP1 HTS inh – inhibitors of human ERAP1 aminopeptidase; Q9NZ08; recombinant ERAP1, Leu-AMC fluorescence, 60 min; inhibition, % at 10.7 µM; 340,000 tested, 0.15% active; AID 652197;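 active = mean replicate inhibition of at least 30%, or all replicates individually reaching that 30% level; inactive = mean below 30% and not every replicate reaching it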;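 also: 0% = neutral control wells and 100% = L-leucinethiol positive control wells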
E-selectin induc – induces E-selectin expression in human endothelial cells; 260,000 tested, 0.37% active; HUVEC E-selectin immunofluorescence imaging; normalized: neutral wells 0, TNF-alpha wells 100; AID 686992; activation, % at 7.58 µM;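 active = mean E-selectin-positive cell signal at least 10% of the positive control, reached in at least 60% of replicates, without over 20% cell loss; inconclusive = no rule given, readout overlaps actives, possibly toxicity-flagged; inactive = the rest, including those meeting only one limit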
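Assay system: HUVEC, human umbilical vein endothelial cells / Amount: 3,000 HUVEC/well / Controls: TNF-alpha positive control, DMSO neutral control / Compound dosing: single concentration / Medium: EGM-2 over gelatin coat / Evaluation: percent E-selectin-positive cells / Signal: immunofluorescence imaging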
FGF22 binding – shifts melting point of recombinant human FGF22; activity (Tm shift, normalised), % at 9.99 µM; 340,000 tested, 1.5% active; recombinant FGF22 thermal shift, SYPRO orange fluorescence; percent of sucrose octasulfate shift, DMSO zero; Q9HCT0; AID 651658;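 active = mean Tm shift, scaled 0 neutral to 100 positive control, at about 1.3% or above, every replicate too, limit read from the data; inconclusive = no clear call, values can overlap the other calls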
Target sequence (Q9HCT0 whole entry, looked up): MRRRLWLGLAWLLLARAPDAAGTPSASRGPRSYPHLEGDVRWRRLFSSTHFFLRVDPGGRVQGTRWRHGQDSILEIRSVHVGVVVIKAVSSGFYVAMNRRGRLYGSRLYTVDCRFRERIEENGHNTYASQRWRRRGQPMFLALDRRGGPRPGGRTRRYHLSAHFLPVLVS
DENV2 CPE rescue – DENV2-induced cell death inhibition; DENV2-infected cells, cytopathic effect rescue, plate reader; 350,000 tested, 1.7% active; AID 651640; CPE inhibition, % at 9.99 µM; in the data active = CPE inhibition above about 20%, passing the limit was not always enough; inconclusive = no clear call, values can overlap the other calls; tested in BHK-21 cells;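 also: 0% = median of neutral control wells and 100% = median of positive control wells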
F508del corr – CFTR F508del correction in bronchial cells; 350,000 tested, 0.36% active; CFBE cells, YFP halide quenching; stimulated with forskolin plus potentiator P3; % fluorescence drop versus neutral controls; activity (quench increase), % at 7.58 µM;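 active = mean added fluorescence quench of at least 8% versus neutral control, with both replicates also reaching 8%; inconclusive = only one of the mean or replicate conditions met; inactive = mean below 8% and not both replicates reaching 8%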;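 also: cells transiently co-express mutant CFTR-F508del with the halide-sensitive YFP; corrector assay measuring rescue of mutant channel to the surface after 24 h compound exposure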
The depositor's hits bear a star; ? = inconclusive; / = no result given; ! = not confirmed by another sample.

SMILES	ERAP1 HTS inh	E-selectin induc	FGF22 binding	DENV2 CPE rescue	F508del corr
CC(C)CN(C(=O)c1cc(Cl)nc2ccccc12)c1c(N)n(Cc2ccccc2)c(=O)[nH]c1=O	4	-2	0	56*	2
Cc1noc(C)c1S(=O)(=O)Nc1ccc2c(c1)CC(=O)N([C@H](C)CO)C[C@@H](C)[C@@H](CN(C)CC1CC1)O2	2	0	0	-4	1
Cc1ccc(OCCCc2c(C)n[nH]c2C)cc1	-1	0	0	-7	3
COc1ccc(NC(=O)Nc2ccc3c(c2)C(=O)N([C@@H](C)CO)C[C@H](C)[C@H](CN(C)S(=O)(=O)c2ccc(C)cc2)OCCCC[C@@H](C)O3)cc1	-6	-1	0	8	-4
COc1ccc(S(=O)(=O)N(C)C[C@@H]2Oc3ccc(NC(=O)Cc4ccccc4)cc3C(=O)N([C@H](C)CO)C[C@@H]2C)cc1	-1	0	0	-13	0
COc1ccc(NS(=O)(=O)c2ccc(NC(C)=O)cc2)c(OC)c1	7	/	0	-1	1
COc1ccc(NC(=O)Nc2ccc3c(c2)CC(=O)N([C@@H](C)CO)C[C@@H](C)[C@H](CN(C)Cc2ccncc2)O3)cc1	0	/	0	?	1
Cc1ccccc1NCC(=O)N/N=C\c1ccc2c(c1)OCO2	-1	/	44*	6	-2
CN(C)C(=O)[C@@H]1[C@@H](CO)[C@@H]2Cn3c(cccc3=O)[C@@H]2N1C(=O)NC1CCCC1	/	0	/	-6	1
OC[C@H]1[C@@H](c2ccc(-c3cccc(F)c3)cc2)[C@H]2CN(Cc3cncnc3)CCCCN21	1	0	0	?	0
CCCN(C)C[C@H]1OCCCC[C@H](C)Oc2ccc(NC(=O)CCCN(C)C)cc2C(=O)N([C@H](C)CO)C[C@@H]1C	/	0	/	/	-1
N#C[C@H]1[C@H](c2ccccc2C2=CCCCC2)[C@H](CO)N1S(=O)(=O)c1cccc(F)c1	1	0	/	1	1
O=C(CNC(=O)OCc1ccccc1)Nc1ccc(F)cc1	32*	0	0	-7	-2
Cc1ccc(S(=O)(=O)Nc2ccc3c(c2)C(=O)N([C@H](C)CO)C[C@@H](C)[C@@H](CN(C)S(=O)(=O)c2cn(C)cn2)OCCCC[C@H](C)O3)cc1	-3	0	0	34*	1
C[C@H]1CN([C@@H](C)CO)C(=O)CCCn2cc(nn2)CO[C@H]1CN(C)S(=O)(=O)c1ccc2c(c1)OCCCO2	-4	0	1	31*	1
O=C1[C@H]2[C@@H](c3ccc(F)cc3)N3C(=O)N(c4cccc(F)c4)C(=O)[C@@]3(Cc3ccc(Cl)cc3)[C@H]2C(=O)N1C1CCCCC1	/	0	0	24*	1
CO[C@H](CN(C)Cc1cc(F)ccc1F)[C@@H](C)CN([C@@H](C)CO)S(=O)(=O)c1ccc(F)cc1	-5	0	0	103*	-1
O=C(NC(=S)Nc1ccc(S(=O)(=O)Nc2ccccc2)cc1)C1CC1	-2	0	43*	/	-1
CCn1nnnc1NCc1ccc(OCc2ccc(F)cc2Cl)c(OC)c1	4	/	43*	-1	-3
C[N+]12CCCCC1C(COC(=O)c1ccc3c(c1)OCO3)CCC2 (stereo not drawn)	31*	/	/	14	-4
C[C@@H]1CCCCO[C@H](CN(C)C)[C@H](C)CN([C@@H](C)CO)C(=O)c2cc(NC(=O)CCC(F)(F)F)ccc2O1	0	0	0	-9	-3
COc1ccc(NC(=O)Nc2ccc3c(c2)[C@@H]2C[C@H](CC(=O)N4CCN(C)CC4)O[C@@H](CO)[C@@H]2O3)cc1	0	0	0	0	1
O=C(C1=C[C@@H](c2ccc(C(F)(F)F)cc2)C[C@@H](OCc2ccc(CO)cc2)O1)N1CCOCC1	1	0	0	25*!	-3
Cc1cccn2c(=O)c3cc(C(=O)NC4CCCC4)c(=N)n(CC4CCCO4)c3nc12 (stereo not drawn)	-310	0	0	-3	-3
Cc1cc(C)c(NC(=O)Nc2ccc3c(c2)OCO3)c(C)c1	-5	-1	0	2	1
SMILES	ERAP1 HTS inh	E-selectin induc	FGF22 binding	DENV2 CPE rescue	F508del corr
COc1ccc2c3c([nH]c2c1)[C@H](CO)N(CC1CC1)CC31CN(C(=O)c2ccccc2F)C1	/	0	/	-20	-1
OC[C@@H]1[C@@H](c2ccc(C#CC3(O)CCCC3)cc2)[C@H]2CN(Cc3ccccc3F)CCCCN12	3	0	0	-8	8.4*
Cc1ccc(S(=O)(=O)N(C)C[C@@H]2OCCCC[C@H](C)Oc3ccc(NC(=O)Nc4ccc(F)cc4)cc3C(=O)N([C@@H](C)CO)C[C@H]2C)cc1	2	0	0	6	-2
CO[C@H]1CN(C)C(=O)c2cc(NC(C)=O)ccc2OC[C@@H](C)N(Cc2ccccc2C(=O)O)C[C@H]1C	-1	1	0	1	1
CS(=O)(=O)c1ccc2nc(NC(=O)CN3C(=O)C4CC=CCC4C3=O)sc2c1 (stereo not drawn)	1	0	0	-2	5
NC1(C(=O)O)CC1	2	1	0	?	17*
COc1ccc(C(=O)OCc2nc(N)nc(Nc3ccccc3C)n2)cc1OC	2	1	0	5	8.4*
CC(C)NC(=O)NC(=O)COC(=O)c1ccccc1O	1	0	0	-2	-1
COc1ccc(-n2c(Cc3cc(=O)[nH]c(=O)[nH]3)nnc2SCC(=O)N2CCCC2)cc1	/	0	0	-5	1
O=C(CNc1ccc2ccccc2c1)N/N=C/c1ccc([N+](=O)[O-])o1	1	/	43*	/	-5
O=C(C1CC1)N1CC[C@@H]2[C@H](CO)Nc3ccc(-c4cccc(F)c4)cc3[C@@H]21	0	0	0	11	1
CC(C)NC(=O)N(C)C[C@H]1OCCCC[C@@H](C)Oc2ccc(NC(=O)c3ccccc3)cc2C(=O)N([C@@H](C)CO)C[C@H]1C	1	0	0	-2	-1
Cc1noc(C)c1NC(=O)Nc1ccc2c(c1)C(=O)N([C@H](C)CO)C[C@H](C)[C@H](CN(C)Cc1ccc(C(=O)Nc3ccccc3N)cc1)O2	-1	/	0	22*	0
O=Nc1c(-c2c(O)[nH]c3cc(Br)ccc23)[nH]c2ccccc12	1	66*	0	5	-2
COC(=O)c1ccc2nc(NC(=O)C(C)(C)C)sc2c1	0	/	43*	3	2
CCOCCn1c(SCc2ccccc2)nc2c1c(=O)[nH]c(=O)n2C	3	/	0	3	-6
O=C(Nc1ccccc1F)N[C@@H]1CC[C@H](CCNC(=O)C2CCCC2)O[C@@H]1CO	1	0	0	-6	1
O=C(NCC[C@@H]1CC[C@@H](NC(=O)C2CCCCC2)[C@@H](CO)O1)c1ccc(F)cc1	-4	-1	0	-7	0

Assay outcomes (PubChem)
